Experimental data from ChEMBL document CHEMBL4725313, “Development of phenylthiourea derivatives as allosteric inhibitors of pyoverdine maturation enzyme PvdP tyrosinase” (Bioorg Med Chem Lett, 2020).
Activity calls are given as the source filed them. The calls are words filed in the database; no cut-off is given here.

Assays:
[1] = Inhibition of Pseudomonas aeruginosa PvdP tyrosinase
Mushroom tyrosinase = Mushroom tyrosinase (Agaricus bisporus, UniProt O42713+Q00024+C7FF04+C7FF05); experiment: Inhibition of mushroom tyrosinase
[2] = Selectivity ratio of IC50 for mushroom tyrosinase to IC50 for Pseudomonas aeruginosa PvdP tyrosinase
Pseudomonas aeruginosa [3] = experiment: Non-competitive inhibition of Pseudomonas aeruginosa PvdP tyrosinase assessed as Vmax at 0.2 uM by Lineweaver-Burk double reciprocal plot analysis (reference value: 0.0155 1/min)
Pseudomonas aeruginosa [4] = experiment: Non-competitive inhibition of Pseudomonas aeruginosa PvdP tyrosinase assessed as Vmax at 0.5 uM by Lineweaver-Burk double reciprocal plot analysis (reference value: 0.0155 1/min)
Pseudomonas aeruginosa [5] = experiment: Non-competitive inhibition of Pseudomonas aeruginosa PvdP tyrosinase assessed as Km at 0.2 uM by Lineweaver-Burk double reciprocal plot analysis (reference value: 1.136 mM)
Pseudomonas aeruginosa [6] = experiment: Non-competitive inhibition of Pseudomonas aeruginosa PvdP tyrosinase assessed as Km at 0.5 uM by Lineweaver-Burk double reciprocal plot analysis (reference value: 1.136 mM)
Pseudomonas aeruginosa [7] = experiment: Inhibition of Pseudomonas aeruginosa PvdP tyrosinase mutant at 1 uM
[8] = (§1) Inhibition of PvdP tyrosinase in Pseudomonas aeruginosa PAO1 assessed as reduction in pyoverdin production incubated for 24 hrs in low iron medium
In short: (§2)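 P. aeruginosa PAO1 grown 24 h in low-iron medium with a serial dilution of compound (200 - 0.79 µM; final DMSO 1%). Vehicle 1% DMSO as negative control. After incubation, pyoverdine read at 405 nm and cell growth at 600 nm.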

[9] = system: Pseudomonas aeruginosa PAO1; experiment: as §1; in short: as §2
Pseudomonas aeruginosa [10] = experiment: Inhibition of Pseudomonas aeruginosa PvdP tyrosinase up to 100 uM relative to control; conditions: dose microM <=100

COc1ccc(CN=C(S)Nc2ccccc2)cc1
IC50 ([1]; read-out: IC50): 19.3 µM

Fc1ccc(CNC(=S)Nc2ccccc2)cc1
IC50 ([1]; read-out: IC50): 13.6 µM

S=C(NCc1c(Cl)cccc1Cl)Nc1ccccc1
IC50 ([1]; read-out: IC50): 7.6 µM
IC50 (Mushroom tyrosinase): > 500 µM
Ratio IC50 [2]: > 500

NC(=S)Nc1ccccc1 [PHENYLTHIOUREA]
IC50 ([1]; read-out: IC50): 174 µM

S=C(NCc1ccc(Cl)cc1)Nc1ccccc1
IC50 ([1]; read-out: IC50): 0.57 µM
Vmax (Pseudomonas aeruginosa [3]): 0.0126 min⁻¹
Vmax (Pseudomonas aeruginosa [4]): 0.0111 min⁻¹
Km (Pseudomonas aeruginosa [5]): 1130 µM
Km (Pseudomonas aeruginosa [6]): 1140 µM
inhibition (Pseudomonas aeruginosa [7]): inactive
IC50 (Mushroom tyrosinase): 328 µM
IC50 [8]: 44.9 µM
inhibition [9]: Dose-dependent effect
Ratio IC50 [2]: > 500

Fc1cccc(Cl)c1NC(=S)Nc1ccccc1
IC50 [1]: Not Active

S=C(NCc1ccccc1Cl)Nc1ccccc1
IC50 ([1]; read-out: IC50): 7.9 µM
IC50 (Mushroom tyrosinase): > 500 µM
Ratio IC50 [2]: > 500

C=CCNC(=S)Nc1ccccc1
IC50 [1]: Not Active

NC(=O)Nc1ccccc1 [PHENYLUREA]
IC50 [1]: Not Active
inhibition (Pseudomonas aeruginosa [10]): < 50%

S=C(NCc1ccc(Br)cc1)Nc1ccccc1
IC50 ([1]; read-out: IC50): 23.5 µM

CN(C)c1ccc(NC(=S)NCc2ccc(Cl)cc2)cc1
IC50 ([1]; read-out: IC50): 14.3 µM

Fc1ccc(CCNC(=S)Nc2ccccc2)cc1
IC50 ([1]; read-out: IC50): 22.6 µM

Cc1ccc(NC(=S)NCc2ccc(Cl)cc2)cc1
IC50 ([1]; read-out: IC50): 22.3 µM

S=C(NCc1ccccc1)Nc1ccccc1
IC50 ([1]; read-out: IC50): 19.4 µM

CNC(=S)Nc1ccccc1
IC50 [1]: Not Active
